The record followed here is ChEMBL document CHEMBL1133675, “New substituted 1-(2,3-dihydrobenzo[1, 4]dioxin-2-ylmethyl)piperidin-4-yl derivatives with alpha(2)-adrenoceptor antagonist activity” (J Med Chem, 2000).

Assay [1] addresses T1, Adrenergic receptor alpha-1 (Rattus norvegicus, UniProt P15823+P23944+P43140).
T1 sequence (P15823 whole entry): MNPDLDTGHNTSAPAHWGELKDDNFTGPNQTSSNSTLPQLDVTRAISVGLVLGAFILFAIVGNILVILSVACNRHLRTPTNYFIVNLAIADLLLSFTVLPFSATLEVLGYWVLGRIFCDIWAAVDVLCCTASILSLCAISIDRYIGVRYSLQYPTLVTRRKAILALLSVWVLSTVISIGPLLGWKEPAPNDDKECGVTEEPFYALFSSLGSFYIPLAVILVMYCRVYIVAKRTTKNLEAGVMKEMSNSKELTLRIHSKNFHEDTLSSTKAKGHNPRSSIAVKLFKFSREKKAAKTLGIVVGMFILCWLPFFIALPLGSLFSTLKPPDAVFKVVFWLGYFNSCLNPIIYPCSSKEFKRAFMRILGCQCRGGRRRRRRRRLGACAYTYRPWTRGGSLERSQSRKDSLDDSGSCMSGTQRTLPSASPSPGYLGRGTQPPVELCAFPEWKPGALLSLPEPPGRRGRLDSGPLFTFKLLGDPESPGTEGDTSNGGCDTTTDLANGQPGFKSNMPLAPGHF
T1 sequence (P23944 whole entry): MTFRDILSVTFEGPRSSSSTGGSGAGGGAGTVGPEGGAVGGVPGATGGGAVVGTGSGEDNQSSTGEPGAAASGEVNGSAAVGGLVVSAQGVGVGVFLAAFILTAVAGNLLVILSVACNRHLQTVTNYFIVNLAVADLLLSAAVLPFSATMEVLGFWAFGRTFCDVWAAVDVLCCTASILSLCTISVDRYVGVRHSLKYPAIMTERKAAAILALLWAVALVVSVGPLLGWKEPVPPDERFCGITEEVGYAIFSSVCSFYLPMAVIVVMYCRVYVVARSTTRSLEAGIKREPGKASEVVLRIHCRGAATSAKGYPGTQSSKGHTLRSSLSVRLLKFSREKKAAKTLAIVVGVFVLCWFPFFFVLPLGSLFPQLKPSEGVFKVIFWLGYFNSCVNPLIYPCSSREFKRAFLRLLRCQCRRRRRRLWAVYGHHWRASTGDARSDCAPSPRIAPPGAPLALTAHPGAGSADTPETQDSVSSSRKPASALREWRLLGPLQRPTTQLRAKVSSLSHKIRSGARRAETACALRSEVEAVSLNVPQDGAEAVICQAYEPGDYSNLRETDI
T1 sequence (P43140 whole entry): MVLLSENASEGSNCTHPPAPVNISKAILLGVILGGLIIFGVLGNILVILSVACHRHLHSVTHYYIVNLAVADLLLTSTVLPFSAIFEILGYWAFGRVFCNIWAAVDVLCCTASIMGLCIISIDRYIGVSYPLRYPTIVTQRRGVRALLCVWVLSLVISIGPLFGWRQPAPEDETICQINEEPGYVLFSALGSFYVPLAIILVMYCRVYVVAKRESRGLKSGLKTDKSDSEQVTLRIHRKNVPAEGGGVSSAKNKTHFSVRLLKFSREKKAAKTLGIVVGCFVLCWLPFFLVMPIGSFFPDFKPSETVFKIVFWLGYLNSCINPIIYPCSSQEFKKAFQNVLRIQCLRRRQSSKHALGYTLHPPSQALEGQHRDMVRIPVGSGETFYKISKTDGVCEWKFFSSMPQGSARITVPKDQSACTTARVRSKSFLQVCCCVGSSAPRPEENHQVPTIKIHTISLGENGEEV
Description: In vitro inhibition of specific binding of [3H]- prazosin to alpha-1 adrenergic receptor site in rat brain membranes. In kind it is cell membranes.

In assay [2] the target is T2, Adrenergic receptor alpha-2 (Rattus norvegicus, UniProt P22086+P19328+P22909).
T2 sequence (P22086 whole entry): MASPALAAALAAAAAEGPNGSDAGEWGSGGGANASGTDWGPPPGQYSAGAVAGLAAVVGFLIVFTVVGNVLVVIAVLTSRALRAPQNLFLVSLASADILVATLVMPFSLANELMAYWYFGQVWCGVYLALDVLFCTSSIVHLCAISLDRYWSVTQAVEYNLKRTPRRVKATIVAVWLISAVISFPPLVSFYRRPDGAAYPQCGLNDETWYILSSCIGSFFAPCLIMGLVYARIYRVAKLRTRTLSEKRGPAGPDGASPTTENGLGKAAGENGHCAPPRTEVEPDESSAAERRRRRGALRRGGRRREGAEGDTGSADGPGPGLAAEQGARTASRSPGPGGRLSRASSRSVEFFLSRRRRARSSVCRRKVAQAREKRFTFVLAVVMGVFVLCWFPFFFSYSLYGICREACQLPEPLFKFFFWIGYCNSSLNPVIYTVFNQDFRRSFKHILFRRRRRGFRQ
T2 sequence (P19328 whole entry): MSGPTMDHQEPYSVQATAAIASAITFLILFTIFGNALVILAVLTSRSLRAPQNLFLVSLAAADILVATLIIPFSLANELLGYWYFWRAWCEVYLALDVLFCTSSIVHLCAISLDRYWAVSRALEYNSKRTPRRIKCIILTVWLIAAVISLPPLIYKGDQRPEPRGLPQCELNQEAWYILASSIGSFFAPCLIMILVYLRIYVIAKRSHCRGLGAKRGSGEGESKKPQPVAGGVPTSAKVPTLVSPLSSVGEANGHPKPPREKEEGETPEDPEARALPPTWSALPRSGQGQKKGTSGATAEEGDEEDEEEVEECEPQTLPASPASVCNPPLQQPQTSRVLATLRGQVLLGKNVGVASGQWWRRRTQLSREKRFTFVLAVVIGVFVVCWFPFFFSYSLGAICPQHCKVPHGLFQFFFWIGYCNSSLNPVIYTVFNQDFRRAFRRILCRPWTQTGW
T2 sequence (P22909 whole entry): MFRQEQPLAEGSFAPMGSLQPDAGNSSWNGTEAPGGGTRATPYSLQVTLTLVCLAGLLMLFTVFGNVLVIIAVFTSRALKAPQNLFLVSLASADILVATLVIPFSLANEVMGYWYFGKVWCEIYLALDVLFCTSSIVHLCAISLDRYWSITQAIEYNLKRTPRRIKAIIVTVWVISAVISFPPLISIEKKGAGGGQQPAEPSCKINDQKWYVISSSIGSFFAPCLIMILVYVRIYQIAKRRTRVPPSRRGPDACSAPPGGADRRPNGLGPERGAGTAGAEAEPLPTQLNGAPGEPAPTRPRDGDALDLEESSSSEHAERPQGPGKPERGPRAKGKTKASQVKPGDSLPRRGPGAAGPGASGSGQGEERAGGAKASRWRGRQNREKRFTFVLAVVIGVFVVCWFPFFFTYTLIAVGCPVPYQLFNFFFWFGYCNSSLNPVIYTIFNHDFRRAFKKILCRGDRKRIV
Description: In vitro inhibition of binding of [3H]-RX-821002 to alpha-2 adrenergic receptor site in rat brain membranes. In kind it is cell membranes.

For assay [3], the target named is D(2) dopamine receptor (Rattus norvegicus, UniProt P61169). In words: In vitro inhibition of specific binding of [3H]-YM 09151-2 to Dopamine receptor D2 site in rat striatal tissue. Type of assay: tissue-based, Striatum.
In assay [4] the test system is Mus musculus. In words: In vivo antagonism of guanabenz-induced hypothermia in mice after peroral administration; Inactive. In kind it is functional, organism-based. The essentials:
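Male NMRI mice (30-32 g), five per dose; vehicle or drug by oral gavage, guanabenz 1 mg/kg ip 35 min later. Rectal temperature by thermistor 25 min post-guanabenz; inhibition scored as temperature > 36 °C. […] Active range is doses giving inhibition in more than 80% of mice.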

Assay [5] concerns Mus musculus. Description: In vivo antagonism of guanabenz-induced hypothermia in mice after intraperitoneal administration at a dose of 2.5 mg/kg. The conditions noted are these: ip. In kind it is functional. The essentials:
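Male NMRI mice, 30-32 g, 5 per dose; test drug or vehicle given ip, then 5 min later guanabenz 1 mg/kg ip. Rectal temperature read by thermistor probe 25 min after guanabenz. Inhibition means temperature > 36 °C. […] Active dose range = doses inhibiting in more than 80% of animals.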

Each structure is given as a SMILES string. Activity calls are given as the source filed them.

D(2) dopamine receptor, sequence (P61169 whole entry): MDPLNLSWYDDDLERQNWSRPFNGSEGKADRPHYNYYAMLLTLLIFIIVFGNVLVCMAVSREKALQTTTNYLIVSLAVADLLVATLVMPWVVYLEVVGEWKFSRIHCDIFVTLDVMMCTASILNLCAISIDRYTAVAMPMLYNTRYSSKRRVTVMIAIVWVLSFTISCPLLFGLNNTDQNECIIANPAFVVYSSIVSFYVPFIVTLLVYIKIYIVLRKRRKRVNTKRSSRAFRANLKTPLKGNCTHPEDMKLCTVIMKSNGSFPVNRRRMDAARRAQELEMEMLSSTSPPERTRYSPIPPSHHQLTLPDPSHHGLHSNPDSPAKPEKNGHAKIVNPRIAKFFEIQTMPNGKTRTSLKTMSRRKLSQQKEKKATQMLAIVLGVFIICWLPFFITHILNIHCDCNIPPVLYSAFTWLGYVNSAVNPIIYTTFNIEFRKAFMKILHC

With `O=C(NCCC1CCN(CC2COc3ccccc3O2)CC1)NC1CCCCC1` (stereo not given), the figures for the IC50 in assay [1], in assay [2] and in assay [3] were 42 nM, 2 nM and 35 nM, respectively. In assay [4], the NA result is “inactive”. The compound also had a 50% effective dose (ED50) in assay [5] of 0.69 mg/kg.
